Compound activity deposited in PubChem BioAssay by The Scripps Research Institute Molecular Screening Center.
Most compounds without a hit are left out; they make up all but 1.8% or so of the library.
CHRM5 agonist – agonists of human muscarinic M5 receptor (CHRM5); P08912; CHO-K1 hM5 cells, Fluo-8 calcium fluorescence; 0% DMSO wells, 100% maximal acetylcholine response; activation, % at 3 µM; 360,000 compounds, 0.19% hits;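 active means activation above the run's mean over test compounds plus 3 SD, cut at about 23% in these data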;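 further: signal is peak over basal fluorescence ratio across the kinetic read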
CHRM4 agonist – agonists of human muscarinic M4 receptor (CHRM4); AID 624127; 360,000 compounds, 0.14% hits; activation, % at 3 µM; CHO-K1 hM4/Gqi5, Fluo-8 calcium fluorescence; vehicle 0%, full acetylcholine response 100%;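 active means activation above the run mean over all test wells plus 3 SD, cut at about 32% in these data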;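 further: peak over basal fluorescence ratio per well then scaled between controls; 0% = DMSO wells and 100% = acetylcholine at EC100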
Target sequence (P08173 whole entry, looked up): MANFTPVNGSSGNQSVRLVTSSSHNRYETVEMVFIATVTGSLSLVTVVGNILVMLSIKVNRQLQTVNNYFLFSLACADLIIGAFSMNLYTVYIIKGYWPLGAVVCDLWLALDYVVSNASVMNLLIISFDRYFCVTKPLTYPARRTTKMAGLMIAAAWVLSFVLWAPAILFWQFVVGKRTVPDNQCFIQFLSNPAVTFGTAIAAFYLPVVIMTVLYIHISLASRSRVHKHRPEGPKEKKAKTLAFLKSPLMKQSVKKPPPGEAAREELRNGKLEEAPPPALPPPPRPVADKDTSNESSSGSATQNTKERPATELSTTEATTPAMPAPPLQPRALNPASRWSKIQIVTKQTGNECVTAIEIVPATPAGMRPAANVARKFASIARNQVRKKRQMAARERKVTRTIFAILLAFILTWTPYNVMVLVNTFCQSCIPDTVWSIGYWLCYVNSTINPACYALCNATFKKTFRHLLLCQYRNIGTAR
M4 antag – blocks acetylcholine activation of human M4 receptor | P08173 | CHO-hM4 cells, ACh EC80, Fluo-8 calcium fluorescence | inhibition, % at 3 µM | 360,000 compounds, 0.73% hits;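 active means inhibition above its plate's cutoff, the mean inhibition of sample wells plus 3 SD, cut at about 27% in these data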;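 further: 0% = acetylcholine EC80 with DMSO and 100% = DMSO without agonist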
M4 PAM – positive allosteric modulators of human muscarinic M4 receptor; activation, % at 3 µM; P08173; CHO-K1 hM4/Gqi5, Fluo-8 calcium fluorescence, ACh EC20; 0% = ACh EC20, 100% = maximal ACh; 360,000 compounds, 0.4% hits; AID 624126;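 active means activation above its plate's cutoff, the mean activation of sample wells plus 3 SD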
CHRM5 antagonist – blocks acetylcholine activation of human M5 receptor | 360,000 compounds, 0.59% hits | inhibition, % at 3 µM | AID 624040 | CHO-hM5 cells, Fluo-8 calcium fluorescence, ACh EC80 | P08912;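 active means inhibition above a per-plate cutoff, the mean of that plate's test compounds plus 3 SD, cut at about 27% in these data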;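 further: 0% = acetylcholine EC80 with DMSO and 100% = DMSO without agonist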
CHRM5 PAM – CHRM5 positive allosteric modulation. P08912. CHO-K1 hM5, Fluo-8 calcium, ACh EC20 PAM; 0% = ACh EC20, 100% = ACh EC100. activation, % at 3 µM. 360,000 compounds, 0.3% hits. AID 624038;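 active means activation above the run cutoff, the mean activation of all test compounds plus 3 SD, cut at about 18% in these data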
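Assay system: CHO-K1 hM5 cells. Also added: acetylcholine at EC20 concentration, added after compound. Dosing: 3 µM, single dose. Times: compound preincubation 140 s before EC20 acetylcholine addition. Signal: Fluo-8 calcium fluorescence. Measure: % activation relative to EC20 and EC100 ACh responses. Repeats: singlicate, one well per test compound.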
* marks the source's active call; other numbers are inactive results.

SMILES	CHRM5 agonist	CHRM4 agonist	M4 antag	M4 PAM	CHRM5 antagonist	CHRM5 PAM
Cc1ccc(CN2CCN(Cc3cccc4nccnc34)CC2CCO)cc1 (configuration not stated)	-7	0	-6	5	-2	4
CC(=O)c1ccc(NC(=O)CSc2ccc(-c3ccc(-n4cccn4)cc3)nn2)cc1	4	1	-9	-1	-1	3
O=C(OCCN=C1NS(=O)(=O)c2ccccc21)c1ccccc1F	-1	2	6	-1	15	-1
Cc1ccc([C@@H]2[C@@H]3C(=O)N(C)C(=O)[C@@H]3[C@]3(C)C(=O)N(Cc4ccccc4)CC(=O)N23)o1	4	2	0	9	-5	22*
COc1ccc(CN2C[C@@H](CO)O[C@@H](n3cnc4c(N5CCCC5)ncnc43)C2)cc1	-2	2	-23	17*	4	-3
CSc1ccc2c(c1)C(N1CCN(C)CC1)Cc1ccc(F)cc1S2 (configuration not stated)	-16	29	43*	-16	29*	-30
Cc1cc(C)nc(NC(=O)C2c3ccccc3Oc3ccccc32)n1	-2	1	-8	9	-2	4
CCN(C(=O)Cc1c(C(=O)O)[nH]c2ccccc12)c1ccc(OC)cc1	-1	1	0	-3	12	3
COc1ccccc1NC(=O)CSc1nnc(-c2ccncc2)o1	-2	2	-9	6	-3	23*
O=c1nc(Nc2ccc([N+](=O)[O-])cc2)[nH]c(=O)[nH]1	-2	0	-4	-1	-1	4
CCOC(=O)CSc1ncnc2c1sc1nc(N3CCOCC3)c3c(c12)CCCC3	0	0	-5	28*	-9	0
COc1ccc(CCC(C)N2CCC(CO)(Cc3ccccc3)CC2)cc1 (configuration not stated)	-19	4	33*	-10	3	-5
C[C@H](NC(=O)c1nc[nH]c1C(=O)N(C)CCO)c1ccccc1	1	0	-10	0	-6	1
COCCCn1c(SCC(N)=O)nnc1-c1ccccc1	1	1	5	7	1	-4
CCN(CC)S(=O)(=O)c1cccc(NC(=O)Nc2cccc(C(F)(F)F)c2)c1	9	15	11	-15	34*	-16
O=C(Nc1ccccc1O)C(c1ccccc1)c1ccccc1	6	15	16	-13	25	-14
CCC(=O)N1CCCc2cc(S(=O)(=O)N3CCN(c4ncccn4)CC3)ccc21	1	2	-14	4	1	-3
Cc1ccc2c(c1)C(=O)N1[C@H]3c4cc(Cl)ccc4OC[C@@H]3[C@H](c3ccccc3)[C@]1(C)C(=O)N2	4	0	4	-5	-6	-3
Oc1c(Cl)cc(Cl)cc1CNc1nc2ccccc2[nH]1	0	10	18	-11	37*	-20
COc1ccc(OC)c(NC(=O)NNC(=O)COc2ccc([N+](=O)[O-])cc2)c1	-4	1	3	0	9	-7
CC(=O)c1csc(CS(=O)(=O)c2ccccn2)n1	4	12	12	-11	26	20*
O=C(CN1CCCC1)N1c2ccccc2Sc2ccc(Cl)cc21	-26	1	94*	-18	96*	-34
CCCn1c(=S)[nH]c2cc(C(=O)NCC3CCCO3)ccc2c1=O (configuration not stated)	4	4	7	-2	4	-5
CC(C)(C)CN1CCC(Oc2cccc(C(=O)NCCCOc3cccnc3)c2)CC1	-8	4	68*	-15	38*	-11
O=C1c2cccc3c([N+](=O)[O-])ccc(c23)C(=O)N1c1nccs1	-5	-2	36*	-12	16	-8
Cc1nc(C)c(-c2csc(Nc3ccccn3)n2)s1	5	3	-4	-2	10	-5
COc1ccc(OC)c(NC(=O)c2nc(S(=O)(=O)Cc3ccccc3)ncc2Cl)c1	-6	2	44*	-2	25	-2
CCCCCn1c(=O)[nH]c2cc(C(=O)NCCc3ccc(OC)c(OC)c3)ccc2c1=O	-1	0	-4	1	-5	9
